Compound activity deposited in PubChem by several laboratories.
Compounds with a hit are over-represented: about 1.6% of the library has one in this group of screens.
MT1-MMP act inh – blocks activation of human MT1-MMP; P50281; HT1080 RFP-PRO-GFP cells, GFP/RFP ratio fluorescence, overnight; percent of plate control window, DMSO zero; GFP/RFP ratio change, % at 20 µM; 360,000 compounds, 0.061% hits; AID 651647;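 active = GFP/RFP ratio change of at least 30% with cell ATP level not reduced by more than half and red fluorescence within 50% of control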
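Assay system – RFP-PRO-GFP reporter HT1080 cells · Compound dosing – single dose of 20 µM compound, 1% DMSO final · Incubation – overnight compound exposure at 37 °C · Measure – GFP/RFP fluorescence ratio · Benchmarks – DMSO wells and RFP-L50D-GFP cells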
MsrA act – activates bovine MsrA enzyme | 360,000 compounds, 0.3% hits | purified bovine MsrA, absorbance read-out | activation, % at 10.6 µM; in the data active = activation above about 7.5%
MsrA inhibitor – inhibits bovine methionine sulfoxide reductase A; purified bovine MsrA, absorbance read-out; inhibition, % at 15.5 µM; 360,000 compounds, 0.75% hits; AID 651718; in the data active = inhibition above about 4.5%
pCIP destab – compounds decreasing mouse p/CIP protein stability; Q05BA5; F442A p/CIP-EGFP cells, EGFP fluorescence, 16 h; decrease of EGFP signal, % at 10 µM; 290,000 compounds, 0.01% hits; AID 1984;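 active = EGFP signal decrease of at least 30% at 10 µM or well 3 SD below plate mean, unless failing retest; inactive = the rest, including hits failing retest or dose response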
SKN-1 block – inhibitors of C. elegans SKN-1. C. elegans VP596 Pgst-4::GFP/RFP ratio, acrylamide-induced, 24 h. inhibition, % at 21.8 µM. 360,000 compounds, 0.49% hits;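 active = interference check ratio from 0.5 to 1.5 plus GFP to RFP signal ratio inhibition reaching or exceeding a fixed threshold, cut at about 30% in these data, passing the limit was not always enough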
MT1-MMP act val – MT1-MMP (human) activation inhibition, single-concentration validation | inhibition, % at 20 µM | AID 652235 | 200 compounds, 10% hits | shares compounds with MT1-MMP act inh | HT1080 RFP-PRO-GFP cells, GFP and RFP fluorescence ratio, overnight;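 active = inhibition of at least 50% in the primary cell screen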
Hits are given with their value; - = inactive; . = not tested or not shown.

SMILES	MT1-MMP act inh	MsrA act	MsrA inhibitor	pCIP destab	SKN-1 block	MT1-MMP act val
O=C1c2ccccc2C(=O)c2c(NCCCN(CCO)CCO)cccc21	30.1	-	-	-	40.7	-
COc1ccc2nc(-n3c(O)c(C4=c5ccccc5=NC4=O)[nH]c3=S)sc2c1	34.6	-	-	-	-	-
c1ccc(Nc2nnc(-c3ccc4c(c3)OCO4)o2)cc1	.	.	-	.	.	.
CC(C)(C)S(=O)(=O)N1Cc2cc(CO)ccc2[C@@H]1CCO	.	.	-	.	.	.
COc1cc([N+](=O)[O-])cc(/C=N/NC(=O)c2ccc(C)nc2)c1O	-	-	-	-	-	.
COCc1cc(N2CCNC[C@H]2C)ccc1N1C[C@@H](C)O[C@@H](C)C1	.	.	-	.	.	.
COC(=O)C1=C(C)N(Cc2cccc(C(F)(F)F)c2)C(=NCC2CC2)NC1c1ccccc1C(F)(F)F (stereo not drawn)	.	.	-	.	.	.
CC1=NN(c2ccccc2)C(=O)/C1=C/C=C/C=C/N(C)C	40.3	-	-	-	66.0	-
CN1/C(=C\C(=O)c2cncc(Br)c2)C(C)(C)c2ccccc21	31.5	-	-	-	-	-
N/C(=N\OC(=O)c1ccc(Cl)cc1)c1ccc(Cl)cc1	-	-	-	-	-	.
Cc1c(N=CC=Nc2c(C)n(C)n(-c3ccccc3)c2=O)c(=O)n(-c2ccccc2)n1C	.	.	.	-	.	.
CNc1ccccc1C(C)(C)c1cc(-c2cccc(Br)c2)no1	62.0	-	-	-	-	53.9
COC(=O)c1sc(NC(=O)c2cc(C)on2)nc1C	-	-	-	-	-	.
Cc1ccc(C(=O)NNc2c3ccccc3nc3ccccc23)cc1	36.8	-	-	-	-	-
Cc1c(NC(=S)/C=C2\N(C)c3ccccc3C2(C)C)c(=O)n(-c2ccccc2)n1C	32.8	-	-	-	-	-
O=C1c2ccccc2C(=O)c2c(O)c(O)cc(O)c21	47.4	-	-	.	-	-
C=CCN=C1NC(c2ccccc2C(F)(F)F)C(C(=O)OC)=C(C)N1Cc1cccc(C(F)(F)F)c1 (stereo not drawn)	.	.	-	.	.	.
ClCC1NCC(c2ccccc2Cl)c2c1[nH]c1ccccc21 (stereo not drawn)	36.8	-	-	-	-	-
CCCN1CCCCC(NC(=O)c2ccc(Cl)cc2Cl)C1=O (stereo not drawn)	.	.	-	.	.	.
CN(C(=O)[C@H]1O[C@@H](n2cnc(C(N)=O)n2)[C@H](O)[C@@H]1O)c1ccccc1	.	.	-	.	.	.
CC(=O)/C=C1\N(C)c2ccc(C)cc2C1(C)C	47.0	-	-	-	-	-
Cc1ccc(C(=O)NC(=S)/C=C2\N(C)c3ccccc3C2(C)C)cc1	40.3	-	-	-	-	-
COC(=O)[C@]12C[C@H](CC(=O)NCc3ccccc3)C(=O)N(Cc3ccccc3)C1=C[C@H](C1CCCC1)O[C@@H]2C	.	.	-	.	.	.
Cc1ccc(OC2CCN(C(=O)[C@@H](Cc3ccccc3)NC(=O)[C@H]3O[C@@H](n4ccc(=O)[nH]c4=O)[C@H](O)[C@@H]3O)CC2)cc1	.	.	-	.	.	.
CC(C)c1[nH]nc2c1C(c1ccc3c(c1)OCO3)NC2=O (stereo not drawn)	.	.	-	.	.	.
SMILES	MT1-MMP act inh	MsrA act	MsrA inhibitor	pCIP destab	SKN-1 block	MT1-MMP act val
O=C(N/N=C/c1ccc([N+](=O)[O-])o1)c1cc(-c2ccc(-c3ccccc3)cc2)nc2ccccc12	-	-	-	-	-	.
C[C@@H]1NS(=O)(=O)c2ccc(F)cc2O[C@@H]1c1ccccc1	.	.	-	.	.	.
CCCCc1c(-c2ccccc2OC)ncn1Cc1ccccc1F	.	.	-	.	.	.
CCCCNC(=O)C[C@H]1C[C@@]2(C(=O)OC)C(=C[C@H](C(C)(C)C)O[C@@H]2C)N(Cc2ccc3c(c2)OCO3)C1=O	.	.	-	.	.	.
C=CCN1C(=O)c2n[nH]c(COC)c2C1c1ccc(F)cc1 (stereo not drawn)	.	.	-	.	.	.
CCC(Oc1ccc(C)c(C)c1)C(=O)N1CCCN(C)CC1 (stereo not drawn)	-	-	-	-	-	.
CCn1c(C)c(C2=CCN(S(=O)(=O)c3ccc(C)cc3)CC2)c2ccccc21	31.4	-	-	-	-	-
O=C(O)c1cccc(N2C(=O)CSC2=S)c1	36.0	-	-	-	-	-
COc1ccc2sc(/C=C/c3ccccc3O)[n+](C)c2c1	33.7	-	-	-	-	-
CCOC(=O)c1ccccc1N1C(=O)CSC1=S	30.1	-	-	-	-	-
COc1ccccc1N=Nc1nc(-c2ccccc2)c(-c2ccccc2)[nH]1	30.7	-	-	-	36.5	-
CCCN1/C(=C2/SC(=S)N(CC)C2=O)C=Cc2ccccc21	40.5	-	-	-	-	-
CC1(C)CC(=O)C=C(c2ccccc2F)C1=O	.	.	-	.	.	.
O=S1(=O)N[C@@H](Cc2ccccc2)COc2cccc(NCCCN3CCOCC3)c21	.	.	-	.	.	.
COc1cccc(CNC(=O)[C@H]2CCCN2C(=O)[C@H]2CCCN2C(=O)c2ccc(C)c(C)c2)c1	.	.	-	.	.	.
Cc1ccc(NC(=S)Nc2ccc(-c3nnc4n3CCCCC4)cc2)cc1C	.	.	-	.	.	.
CN1C(=O)/C(=C2/C=Cc3ccccc3N2CCCS(=O)(=O)O)SC1=S	41.8	-	-	-	-	-
CCCN1C(=O)/C(=C2/C=Cc3ccccc3N2CC)SC1=S	45.2	-	-	-	-	-
Cc1cc2ccccc2n1CCNC(=O)C1CCCCC1	38.2	-	-	-	-	-
O=C1CSC(=S)N1CC1CCCO1 (stereo not drawn)	34.7	-	-	-	-	-
O=C(NNc1c2ccccc2nc2ccccc12)c1ccc(Cl)cc1	40.1	-	-	-	41.1	-
CCSc1nc(=S)n(Cc2ccccc2)c(C)c1C(C)=O	35.2	-	-	-	-	-
O=c1[nH]cnc2sc(-c3ccccc3)cc12	33.8	-	-	-	-	-
CN1/C(=C\C=N\NC(=O)c2ccc(O)cc2)C(C)(C)c2ccccc21	59.2	-	-	-	-	-
CN(C)c1ccc(Cc2cc3c(O)ccc(O)c3cc(Cc3ccc(N(C)C)cc3)c2=O)cc1	32.6	-	-	.	-	-
SMILES	MT1-MMP act inh	MsrA act	MsrA inhibitor	pCIP destab	SKN-1 block	MT1-MMP act val
O=C(C(=O)N1CCN(S(=O)(=O)c2cccc(C(F)(F)F)c2)CC1)c1cccc(C(F)(F)F)c1	.	.	-	.	.	.
CCn1c(=O)c(=O)[nH]c2cc(C(=O)NC3CCCc4ccccc43)ccc21 (stereo not drawn)	31.3	-	-	-	-	-
COc1cccc(C2=Nc3cccc4cccc(c34)N2)c1	36.5	-	-	-	-	-
COc1ccc([N+](=O)[O-])cc1/C=N/NC(=O)/C(=C\c1cccs1)NC(=O)c1ccccc1	-	-	-	-	-	.
CC(NC(=O)C=Cc1ccco1)C(=O)NC(Cc1ccccc1)C(N)=O (stereo not drawn)	.	.	-	.	.	.
C=CCNc1oc(-c2ccc(Cl)cc2)nc1C#N	-	-	-	.	-	.
Cc1cc2ccccc2n1CCNC(=O)C1CC1	32.5	-	-	-	46.6	-
CC[n+]1c(/C=C/Nc2ccccc2)sc2ccccc21	37.6	-	-	-	39.2	-
